From publication PMC4460194 (Current Therapeutic Research, Clinical and Experimental, 2015)
Read-outs that look alike come from different tables or passages of the source.

How the values were obtained:
[1] = assay type: in vivo, human (healthy Chinese volunteers); conditions: for Cav: 2 mg multiple dose
Summary of the method: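 Healthy Chinese volunteers (18–27 years, BMI 19–24) took a 2-mg tablet of the test compound orally once daily for 6 days. Predose samples were taken on days 3–5. On day 6, samples were taken predose and from 0.25 to 48 h. Heparinised plasma was stored at –20°C and extracted into diethyl ether-dichloromethane. LC-MS/MS range was 0.287–287 ng/mL. Noncompartmental analysis; accumulation index = AUC(multiple-dose)/AUC(single-dose).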

[2] = Single-dose pharmacokinetic study of pitavastatin calcium tablets; assay type: in vivo, human (healthy Chinese volunteers); conditions: for half-life / AUC(0-inf) / AUC(0-t) / Tmax / Vd / clearance / Cmax: human, plasma
Summary of the method: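 Randomized 3-way crossover in healthy Chinese volunteers (6 male, 6 female) with 5-day washouts. Single oral 1, 2 or 4 mg tablets were given after a 12-h fast with 200 mL water; meals at 4 and 10 h. Venous samples were taken predose and from 0.25 to 36 h. Heparinised plasma was analysed by LC-MS/MS (0.287–287 ng/mL). Noncompartmental analysis: Cmax/Tmax observed; AUC0–t by linear trapezoidal rule; AUC0–∞ = AUC0–t + Ct/λ.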

[3] = OATP 388GA + 388GG mutant group vs 388AA wild-type group; cited from earlier work
[4] = Stability tests of the analyte in human plasma; assay type: in vitro ADME
[5] = test system: albumin and alpha-1-acid glycoprotein; conditions: primarily to albumin and alpha-1-acid glycoprotein; cited from earlier work
Tolerability assessment = assay type: in vivo, human (healthy Chinese volunteers); conditions: single doses of 1 mg, 2 mg, or 4 mg and multiple doses of 2 mg once daily for 6 days, all subjects
[6] = animal studies, tissue distribution; cited from earlier work
[7] = did not convert to Pi-LAC; cited from earlier work
[8] = multiple dose 2 mg once daily for 6 days, n = 11, mean (SD)

- accumulation index (Cmax, multiple-dose/Cmax, single-dose) ([1]; 2 mg multiple dose vs 2 mg single dose, mean (SD)): 0.85 (0.23)
- accumulation index (AUC) ([1]; 2 mg multiple dose vs 2 mg single dose, ratio of AUC, mean (SD)): 0.98 (0.28)
- Cav ([1]; female (n = 6), mean (SD)): 11.65 (6.58) ng/mL
- Cav ([1]; male (n = 5), mean (SD)): 10.32 (1.86) ng/mL
- steady state of plasma pitavastatin concentration achieved ([1]; 2 mg once daily, day of multiple dosing): ~4 days
- Cav (steady-state concentration) [1, 8]: 11.05 (4.85) ng/mL
- Cmin (steady-state trough concentration) [1, 8]: 2.58 (0.92) ng/mL
- half-life ([2]; both, oral): ~600 min
- AUC(0-inf) ([2]; both, oral, 1 mg): 206 ng·h/mL
- AUC(0-t) ([2]; both, oral, 1 mg): 190 ng·h/mL
- Tmax ([2]; both, oral, 1 mg): 37.8 min
- Vd ([2]; both, oral, 1 mg): 79.9 L
- clearance ([2]; both, oral, 1 mg): 84.8 mL/min
- half-life ([2]; both, oral, 1 mg): 659 min
- AUC(0-inf) ([2]; both, oral, 2 mg): 321 ng·h/mL
- AUC(0-t) ([2]; both, oral, 2 mg): 308 ng·h/mL
- Tmax ([2]; both, oral, 2 mg): 39 min
- Vd ([2]; both, oral, 2 mg): 86.9 L
- clearance ([2]; both, oral, 2 mg): 108 mL/min
- half-life ([2]; both, oral, 2 mg): 571 min
- AUC(0-inf) ([2]; both, oral, 4 mg): 828 ng·h/mL
- AUC(0-t) ([2]; both, oral, 4 mg): 785 ng·h/mL
- Tmax ([2]; both, oral, 4 mg): 47.4 min
- Vd ([2]; both, oral, 4 mg): 72.5 L
- clearance ([2]; both, oral, 4 mg): 85.5 mL/min
- half-life ([2]; both, oral, 4 mg): 623 min
- Tmax ([2]; both, po): ≤ 60 min
- Cmax ([2]; both, po, 1 mg): 66.8 ng/mL
- Cmax ([2]; both, po, 2 mg): 106 ng/mL
- Cmax ([2]; both, po, 4 mg): 233 ng/mL
- AUC(0-t) ([2]; female, oral, 1 mg): 204 ng·h/mL
- Cmax ([2]; female, oral, 1 mg): 71 ng/mL
- Tmax ([2]; female, oral, 1 mg): 40.2 min
- Vd ([2]; female, oral, 1 mg): 73.3 L
- clearance ([2]; female, oral, 1 mg): 77.5 mL/min
- half-life ([2]; female, oral, 1 mg): 581 min
- AUC(0-t) ([2]; female, oral, 2 mg): 330 ng·h/mL
- Cmax ([2]; female, oral, 2 mg): 114 ng/mL
- Tmax ([2]; female, oral, 2 mg): 40.2 min
- Vd ([2]; female, oral, 2 mg): 87.5 L
- clearance ([2]; female, oral, 2 mg): 102 mL/min
- half-life ([2]; female, oral, 2 mg): 597 min
- Cmax ([2]; female, oral, 4 mg): 253 ng/mL
- Tmax ([2]; female, oral, 4 mg): 54 min
- Vd ([2]; female, oral, 4 mg): 72.7 L
- clearance ([2]; female, oral, 4 mg): 83 mL/min
- half-life ([2]; female, oral, 4 mg): 707 min
- AUC(0-t) ([2]; male, oral, 1 mg): 176 ng·h/mL
- Cmax ([2]; male, oral, 1 mg): 62.6 ng/mL
- Tmax ([2]; male, oral, 1 mg): 34.8 min
- Vd ([2]; male, oral, 1 mg): 86.4 L
- clearance ([2]; male, oral, 1 mg): 92 mL/min
- half-life ([2]; male, oral, 1 mg): 737 min
- AUC(0-t) ([2]; male, oral, 2 mg): 286 ng·h/mL
- Cmax ([2]; male, oral, 2 mg): 98.4 ng/mL
- Tmax ([2]; male, oral, 2 mg): 37.8 min
- Vd ([2]; male, oral, 2 mg): 86.4 L
- clearance ([2]; male, oral, 2 mg): 114 mL/min
- half-life ([2]; male, oral, 2 mg): 545 min
- AUC(0-t) ([2]; male, oral, 4 mg): 690 ng·h/mL
- Cmax ([2]; male, oral, 4 mg): 209 ng/mL
- Tmax ([2]; male, oral, 4 mg): 39 min
- Vd ([2]; male, oral, 4 mg): 72.2 L
- clearance ([2]; male, oral, 4 mg): 98.5 mL/min
- half-life ([2]; male, oral, 4 mg): 523 min
- correlation coefficient of dose-proportionality linear regression for AUC0−t ([2]; single dosing 1 mg, 2 mg, 4 mg): 0.92
- correlation coefficient of dose-proportionality linear regression for AUC0−∞ ([2]; single dosing 1 mg, 2 mg, 4 mg): 0.91
- correlation coefficient of dose-proportionality linear regression for Cmax ([2]; single dosing 1 mg, 2 mg, 4 mg): 0.86
- stability in human plasma ([4]; after 3 freeze-thaw cycles (80°C to room temperature)): stable
- stability in human plasma ([4]; at −20°C for 80 days): stable
- stability of processed samples ([4]; processed samples at room temperature for 8 hours): stable
Structure (SMILES): O=C(O)C[C@H](O)C[C@H](O)/C=C/c1c(C2CC2)nc2ccccc2c1-c1ccc(F)cc1 [pitavastatin]
- AUC higher than wild type [3]: about 80%
- Cmax higher than wild type [3]: ~71%
- oral elimination lower than wild type [3]: about 35%
- protein binding ratio [5]: 96%
- tolerability (Tolerability assessment): well tolerated
- liver levels relative to plasma [6]: approximately 54 times
- stability in human plasma (conversion to Pi-LAC) [7]: stable
